We go through 40 compounds from ChEMBL document CHEMBL1154321, “Benzoxazole piperidines as selective and potent somatostatin receptor subtype 5 antagonists” (Bioorg Med Chem Lett, 2009).

In general, Ki refers to the equilibrium dissociation constant of an inhibitor or competing ligand from its target. As a reminder, the logD is lipophilicity at a set pH, counting ionised and neutral species. A higher logD goes with a more lipophilic compound. For orientation: solubility means the concentration that dissolves in the medium under given conditions. As a reminder, the pKa is the pH at which an ionisable group is half protonated. A lower pKa goes with a stronger acid or weaker base.

Series [1] has as its target Somatostatin receptor type 2 (Homo sapiens, UniProt P30874). Put plainly: Displacement of SST14 from human recombinant SST2 receptor. The procedure, abridged: (§1)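 Membranes prepared by sonication from cells expressing the SST receptor subtype, incubated with radiolabeled 11-Tyr SST-14 tracer and test compound at varying concentrations; non-labeled SST-14 defined non-specific binding. Incubation stopped by glass-fiber filtration, bound radioactivity counted; IC50 for half-maximal binding inhibition estimated and Ki derived.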

The target of series [2] is Somatostatin receptor type 4 (Homo sapiens, UniProt P31391). Put plainly: Displacement of SST14 from human recombinant SST4 receptor. The procedure, abridged: as §1
Somatostatin receptor type 4, sequence (P31391 whole entry): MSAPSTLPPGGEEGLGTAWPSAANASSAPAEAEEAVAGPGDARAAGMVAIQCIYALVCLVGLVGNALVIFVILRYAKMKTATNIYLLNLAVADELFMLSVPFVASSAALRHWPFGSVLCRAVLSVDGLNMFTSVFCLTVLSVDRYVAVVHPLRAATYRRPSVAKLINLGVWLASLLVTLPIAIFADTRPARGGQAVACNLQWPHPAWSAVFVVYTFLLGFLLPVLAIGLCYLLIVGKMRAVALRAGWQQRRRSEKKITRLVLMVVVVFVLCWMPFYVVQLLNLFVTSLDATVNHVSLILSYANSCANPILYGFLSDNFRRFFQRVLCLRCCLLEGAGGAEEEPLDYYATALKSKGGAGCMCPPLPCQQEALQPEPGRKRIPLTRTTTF
Series [3] has as its target Somatostatin receptor type 3 (Homo sapiens, UniProt P32745). Put plainly: Displacement of SST14 from human recombinant SST3 receptor. In outline: as §1
The target of series [4] is Somatostatin receptor type 5 (Homo sapiens, UniProt P35346). Put plainly: Displacement of SST14 from human recombinant SST5 receptor expressed in CHO cells by radioligand binding assay. It is filed as cell-based. In outline:
as §1

Series [5] in a line: Octanol-TAPSO partition coefficient, log D at pH 7.4 by spectrophotometry. The following applies: octanol/TAPSO buffer. It is filed as physicochemical. In outline:
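Spectrophotometric log D in 1-octanol/50 mM TAPSO buffer, pH 7.4, containing 5% (v/v) DMSO.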

Series [6] deals with Histamine H1 receptor (Homo sapiens, UniProt P35367). Put plainly: Binding affinity to human histamine H1 receptor.
Histamine H1 receptor, sequence (P35367 whole entry): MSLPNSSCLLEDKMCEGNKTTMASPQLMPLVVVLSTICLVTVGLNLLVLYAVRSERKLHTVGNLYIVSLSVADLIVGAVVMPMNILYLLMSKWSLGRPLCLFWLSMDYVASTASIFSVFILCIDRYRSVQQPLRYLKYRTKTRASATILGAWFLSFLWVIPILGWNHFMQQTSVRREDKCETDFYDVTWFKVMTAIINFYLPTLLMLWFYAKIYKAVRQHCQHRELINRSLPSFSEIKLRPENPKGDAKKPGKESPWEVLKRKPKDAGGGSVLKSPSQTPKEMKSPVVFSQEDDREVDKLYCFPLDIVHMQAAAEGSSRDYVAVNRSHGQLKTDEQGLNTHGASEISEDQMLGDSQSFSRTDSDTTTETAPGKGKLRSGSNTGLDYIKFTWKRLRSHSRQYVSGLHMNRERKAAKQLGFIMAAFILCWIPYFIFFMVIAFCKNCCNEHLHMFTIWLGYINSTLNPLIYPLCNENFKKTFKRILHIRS
Series [7] can be described thus: sPermeability by PAMPA. It is filed as ADME. Particulars: read-out: permeability. In outline:
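Parallel artificial membrane permeation; Pe categorized as low (<0.1), medium (0.1–1.0) or high (>1.0).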
(In general: The PAMPA barrier holds no transporters, so it reflects passive diffusion.)

The species entered for series [8] is Homo sapiens. Put plainly: Selectivity ratio of Ki for human histamine H1 receptor to Ki for human SST5 receptor.
Series [9] can be described thus: Solubility in phosphate buffer at pH 6.5 by lyophilization solubility assay. It is filed as physicochemical. In outline: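 Lyophilized DMSO stock solutions redissolved in 50 mM phosphate buffer, pH 6.5; solubility read spectrophotometrically.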
Series [10] can be described thus: Dissociation constant, pKa by spectrophotometry. It is filed as physicochemical.

Structures are written as SMILES. In brackets after ≈: the same amount, converted by molar mass.

Somatostatin receptor type 2, sequence (P30874 whole entry): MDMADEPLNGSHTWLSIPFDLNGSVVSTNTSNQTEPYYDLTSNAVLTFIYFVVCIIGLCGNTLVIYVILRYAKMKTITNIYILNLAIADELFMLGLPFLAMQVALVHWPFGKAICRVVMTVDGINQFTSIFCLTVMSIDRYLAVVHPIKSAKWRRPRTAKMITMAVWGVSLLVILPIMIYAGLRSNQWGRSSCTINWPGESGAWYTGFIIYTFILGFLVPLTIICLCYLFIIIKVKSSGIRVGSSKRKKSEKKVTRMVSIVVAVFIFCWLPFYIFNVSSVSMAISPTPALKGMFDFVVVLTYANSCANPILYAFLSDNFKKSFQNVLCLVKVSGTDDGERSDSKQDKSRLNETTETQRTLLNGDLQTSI
Somatostatin receptor type 5, sequence (P35346 whole entry): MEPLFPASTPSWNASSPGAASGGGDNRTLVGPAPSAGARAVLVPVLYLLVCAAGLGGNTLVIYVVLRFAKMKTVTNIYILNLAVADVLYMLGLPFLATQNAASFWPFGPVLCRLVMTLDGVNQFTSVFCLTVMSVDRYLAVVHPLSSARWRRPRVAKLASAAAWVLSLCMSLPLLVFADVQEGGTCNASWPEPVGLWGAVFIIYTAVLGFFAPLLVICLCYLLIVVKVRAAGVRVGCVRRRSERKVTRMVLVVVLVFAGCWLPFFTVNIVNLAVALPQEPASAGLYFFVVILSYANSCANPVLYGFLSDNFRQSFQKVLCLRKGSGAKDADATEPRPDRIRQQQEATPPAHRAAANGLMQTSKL
Somatostatin receptor type 3, sequence (P32745 whole entry): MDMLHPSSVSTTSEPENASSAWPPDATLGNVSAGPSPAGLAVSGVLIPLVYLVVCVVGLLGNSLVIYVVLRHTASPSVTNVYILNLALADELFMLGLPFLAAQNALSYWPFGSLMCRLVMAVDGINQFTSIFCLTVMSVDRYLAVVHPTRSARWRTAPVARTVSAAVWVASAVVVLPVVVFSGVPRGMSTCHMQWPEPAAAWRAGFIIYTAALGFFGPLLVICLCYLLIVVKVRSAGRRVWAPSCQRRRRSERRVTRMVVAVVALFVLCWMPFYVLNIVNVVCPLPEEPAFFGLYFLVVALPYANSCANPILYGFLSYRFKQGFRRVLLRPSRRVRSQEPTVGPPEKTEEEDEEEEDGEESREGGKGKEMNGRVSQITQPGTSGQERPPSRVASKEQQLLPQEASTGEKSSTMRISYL

In the case of `CCOc1cc(CN2CCC(Nc3nc4ccccc4o3)CC2)ccc1C`, the Ki in series [1], in [2] and in series [3] was > 10 µM throughout.
In the case of `CCNc1cc(CN2CCC(Nc3nc4ccccc4o3)CC2)ccc1OC`, the Ki in [1] was > 10 µM; in series [2], > 10 µM; in [4], 0.371 µM; in series [3], > 10 µM.
For the compound `CCOc1cc(CN2CCC(Nc3nc4cc(Cl)ccc4o3)CC2)ccc1OC`, the Ki was > 10 µM in series [1], > 10 µM in [2], 0.194 µM in [4] and > 10 µM in series [3].
In the case of `CCOc1cc(NCc2cccc(Nc3nc4ccccc4s3)c2)ccc1OC`, the Ki was > 10 µM in series [1], > 10 µM in series [2], > 1 µM in series [4] and > 10 µM in series [3].
Turning to `CCOc1cc(CN2CCC(Nc3nc4ccccc4o3)CC2)ccc1OC1CC1`, the Ki in series [1] was > 10 µM; in series [2] it was > 10 µM; in [4], 0.537 µM; in series [3], > 10 µM.
For `CCOc1cc(CN2CCC(Nc3nc4cc(OC(F)(F)F)ccc4o3)CC2)ccc1OC`, the Ki was > 10 µM in series [1], > 10 µM in series [2], 0.354 µM in series [4] and > 10 µM in series [3].
As to `CCOc1cc(CN2CCC(Nc3nc4ccccc4o3)CC2)cnc1OC`, the Ki in series [1] is > 10 µM; in series [2], > 10 µM; in series [4], > 1 µM; in [3], > 10 µM.
For `COc1ccc(CN2CCC(Nc3nc4ccccc4o3)CC2)cc1OCC(C)C`, the Ki in [1], in [2] and in series [3] was > 10 µM in each case.
For `CCOc1cc(CN2CCC(Nc3nc4ncccc4o3)CC2)ccc1OC`, the Ki was > 10 µM in series [1], > 10 µM in [2], > 1 µM in [4] and > 10 µM in series [3].
As for `CC(C)Oc1cc(CN2CCC(Nc3nc4ccccc4o3)CC2)cc(OC(C)C)c1`, the Ki in series [1] is > 10 µM; in [2], > 10 µM; in [4] it was 0.031 µM; in series [3], > 10 µM.
With `CCOc1cc(CN2CCC(Nc3nc4ccc(Cl)cc4s3)CC2)ccc1OC`, the Ki was > 10 µM in series [1], > 10 µM in series [2], 0.361 µM in [4] and > 10 µM in [3].
In the case of `CCOc1cc(NC2CCN(c3nc4ccccc4s3)CC2)ccc1OC`, the Ki in series [1] is > 10 µM; in series [2], > 10 µM; in series [4], > 1 µM; in series [3] it was > 10 µM.
In the case of `CCOc1cc(N2CCN(C(=O)Nc3nc4ccccc4s3)CC2)ccc1OC`, the Ki in series [1] was > 10 µM; in series [2] it was > 10 µM; in series [4] it was > 1 µM; in series [3], > 10 µM.
With `CCCOc1cc(CN2CCC(Nc3nc4ccccc4o3)CC2)ccc1OC`, the Ki in [1], in series [2] and in [3] was > 10 µM each time.
Take `CCOc1cc(CN2CCC(Nc3nc4cc([N+](=O)[O-])ccc4o3)CC2)ccc1OC`: the Ki in series [1] was > 10 µM; in [2] it was > 10 µM; in [4] it was 0.252 µM; in series [3] it was > 10 µM.
Consider `CCOc1cc(CN2CCC(C(=O)Nc3nc4ccccc4s3)CC2)ccc1OC`, for which the Ki was > 10 µM in series [1], > 10 µM in [2], > 1 µM in [4] and > 10 µM in series [3].
For the compound `CCOc1cc(CN2CCC(Nc3nc4cc(NC(C)=O)ccc4o3)CC2)ccc1OC`, the Ki in [1] was > 10 µM; in series [2], > 10 µM; in series [4], 0.357 µM; in series [3] it was > 10 µM.
Take `CCOc1cc(NC2CCC(Nc3nc4ccccc4s3)CC2)ccc1OC` (stereo not drawn): the Ki in [1] was > 10 µM; in [2], > 10 µM; in series [4] it was > 1 µM; in [3], > 10 µM.
For the compound `CCOc1cc(CN2CCC(Nc3nc4ccccc4o3)CC2)ccc1OC(C)C`, the Ki in [1] was > 10 µM; in series [2], > 10 µM; in series [4], > 1 µM; in [3], > 10 µM.
Consider `CCOc1cc(CN2CCC(Nc3nc4ccccc4o3)CC2)cc(OCC)c1N`, for which the Ki in series [1] is > 10 µM; in series [2], > 10 µM; in [4] it was 0.033 µM; in series [3] it was > 10 µM.
For `CCOc1cc(CN2CCC(Nc3nc4cccnc4o3)CC2)ccc1OC`, the Ki in series [1] was > 10 µM; in series [2], > 10 µM; in series [4] it was 0.633 µM; in series [3], > 10 µM.
`CCOc1cc(CN2CCC(Nc3nc4cccnc4s3)CC2)ccc1OC`: the Ki in series [1] is > 10 µM; in [2], > 10 µM; in series [4], 0.309 µM; in series [3], > 10 µM.
With `CCOC(=O)c1c(OCC)cc(CN2CCC(Nc3nc4ccccc4o3)CC2)cc1OCC`, the Ki in series [1] is > 10 µM; in series [2], > 10 µM; in series [4], 0.156 µM; in series [3], > 10 µM.
With `COc1ccc(CN2CCC(Nc3nc4ccccc4o3)CC2)cc1OC`, the Ki was > 10 µM in [1], > 10 µM in series [2], 0.472 µM in series [4] and > 10 µM in series [3].
On to `CCOc1cc(CN2CCC(Nc3nc4ccccc4o3)CC2)cc(OCC)c1F`, for which the Ki is > 10 µM in series [1], > 10 µM in [2], 0.178 µM in series [4] and > 10 µM in series [3].
As to `CCOc1cc(CN2CCC(Nc3nc4ccccc4[nH]3)CC2)ccc1OC`, the Ki in series [1] was > 10 µM; in series [2] it was > 10 µM; in series [4], > 1 µM; in series [3], > 10 µM.
In [5], `CCOc1cc(CN2CCC(Nc3nc4cc(S(=O)(=O)N(C)C)ccc4o3)CC2)cc(OCC)c1-n1cccc1` displayed a logD of 2.89. In addition, the Ki is > 10 µM in series [1]; 5 µM in series [6]; > 10 µM in series [2]; 0.052 µM in series [4]; > 10 µM in [3]. Moreover, in series [7], the Papp is 1.31 ×10⁻⁶ cm/s. Further, the Ratio Ki in series [8] was found to be 96. Also, the solubility in series [9] worked out at 22 µg/mL (≈ 38.8 µM).
For `CCOc1cc(CN2CCC(Nc3nc4cc(S(=O)(=O)N(C)C)ccc4o3)CC2)ccc1OC`, the Ki in [1] was > 10 µM; in series [2], > 10 µM; in series [4] it was 0.226 µM; in series [3], > 10 µM.
On to `COc1ccc(CN2CCC(Nc3nc4ccccc4o3)CC2)cc1OCCF`, for which the Ki in series [1] is > 10 µM; in [2], > 10 µM; in series [4], 0.487 µM; in series [3] it was > 10 µM.
As for `COc1ccc(CN2CCC(Nc3nc4ccccc4o3)CC2)cc1OC1CCCC1`, the Ki in [1], in [2] and in series [3] was > 10 µM each time.
In turn, `CCOc1cc(CN2CCC(Nc3nc4cc(Cl)c(S(N)(=O)=O)cc4o3)CC2)cc(OCC)c1F` gave a logD in [5] of 2.78. The Ki in series [1] is > 10 µM; in [2], > 10 µM; in series [4] it was 0.252 µM; in series [3], > 10 µM. Further, the pKa in series [10] amounted to 7.61. Besides, in series [7], the Papp was 2.45 ×10⁻⁶ cm/s. The compound further gave a solubility in [9] of 32 µg/mL (≈ 60.7 µM).
On to `CCOc1cc(CN2CCC(Nc3nc4ccccc4o3)CC2)c(F)c(OCC)c1`, for which the Ki in series [1] was > 10 µM; in series [2], > 10 µM; in series [4] it was > 1 µM; in series [3], > 10 µM.
Take `CCOc1cc(CN2CCC(Nc3nc4ccccc4o3)CC2)c(F)cc1OCCO`: the Ki is > 10 µM in series [1], > 10 µM in series [2], > 1 µM in [4] and > 10 µM in series [3].
In the case of `CCOc1cc(NC2CCC(NCc3nc4ccccc4s3)CC2)ccc1OC` (stereo not drawn), the Ki is > 10 µM in series [1], > 10 µM in series [2], > 1 µM in series [4] and > 10 µM in [3].
As for `CCOc1cc(CN2CCC(Nc3nc4ccccc4s3)CC2)ccc1OC`, the Ki in series [1] is > 10 µM; in [2] it was > 10 µM; in series [4], 0.33 µM; in series [3], > 10 µM.
Take `CCOc1cc(CN2CCC(Nc3nc4ccccc4o3)CC2)ccc1F`: in series [5], the logD was determined as 3.63. Also, the Ki was > 10 µM in series [1], 0.826 µM in [6], > 10 µM in series [2] and > 10 µM in series [3]. The pKa in [10] was 7.79. For the same compound, the Papp in [7] is 4.33 ×10⁻⁶ cm/s. In series [8], the Ratio Ki was found to be 4.3. Besides, the solubility in series [9] is > 452 µg/mL.
For `CCOc1cc(CN2CCC(Nc3nc4ccncc4o3)CC2)ccc1OC`, the Ki in series [1] was > 10 µM; in series [2] it was > 10 µM; in series [4] it was 0.72 µM; in series [3], > 10 µM.
Turning to `CCOc1cc(CN2CCC(Nc3nc4ccccc4o3)CC2)ccc1C(F)(F)F`, the Ki in series [1] was > 10 µM; in [2] it was > 10 µM; in series [4], 0.524 µM; in series [3], > 10 µM.
Regarding `CCOc1cc(CN2CCC(Nc3nc4ccccc4o3)CC2)ccc1O`, the Ki in series [1], in series [2] and in series [3] was > 10 µM throughout.
Turning to `COc1ccc(CCN2CCC(Nc3nc4ccccc4n3Cc3ccc(F)cc3)CC2)cc1` [ASTEMIZOLE], the Ki in [1], in series [2] and in [3] was > 10 µM in each case.
